Shown are actives, neighbours in structure and some others; about 2.8% of the full set was active somewhere.
SR-BI HDL uptake: inhibitors of SR-BI mediated HDL lipid uptake, primary screen, ldlA[mSR-BI] cells, fluorescence, single point. Scavenger receptor class B member 1 (Mus musculus), Q61009. ldlA[mSR-BI] CHO cells, DiI-HDL uptake fluorescence, 3 h. inhibition, % at 12.5 µM. actives 0.96% (n = 320,000). AID 488896, 2010;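 active = mean replicate inhibition of at least 70% and a set share of replicates each scoring 70 or more; inconclusive = meets just one of the two criteria; inactive = fails both criteria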;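 also: 0% = median of neutral control wells and 100% = median of positive control wells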
Target sequence (Q61009 whole entry, looked up): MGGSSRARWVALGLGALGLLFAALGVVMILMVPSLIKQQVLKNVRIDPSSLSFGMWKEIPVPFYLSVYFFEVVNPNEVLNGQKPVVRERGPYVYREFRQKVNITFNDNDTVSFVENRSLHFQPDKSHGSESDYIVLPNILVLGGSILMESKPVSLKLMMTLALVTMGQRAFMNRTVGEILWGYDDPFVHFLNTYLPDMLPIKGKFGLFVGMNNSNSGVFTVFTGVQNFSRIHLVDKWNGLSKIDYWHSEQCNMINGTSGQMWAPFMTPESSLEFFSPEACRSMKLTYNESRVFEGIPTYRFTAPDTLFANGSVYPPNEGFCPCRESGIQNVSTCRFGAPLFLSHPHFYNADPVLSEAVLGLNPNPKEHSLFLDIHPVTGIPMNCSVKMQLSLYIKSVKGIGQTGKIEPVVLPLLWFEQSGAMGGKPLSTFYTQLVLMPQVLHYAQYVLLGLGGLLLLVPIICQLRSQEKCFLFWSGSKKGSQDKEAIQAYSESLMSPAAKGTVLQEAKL
CAL PDZ FP-1: CAL PDZ peptide-binding inhibitors, primary screen, biochemical, fluorescence polarization, Cer-tagged CAL PDZ, HTS | Golgi-associated PDZ and coiled-coil motif-containing protein (Homo sapiens), Q9HD26 | purified CAL PDZ, TMR-peptide fluorescence polarization, 1 h | inhibition, % at 20 µM | actives 0.02% (n = 330,000) | AID 504414, 2011;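 active = highest replicate inhibition of at least 40%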;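 also: plate controls were DMSO neutral control wells for no effect and unlabeled competitor peptide control wells for full effect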
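Test system: tagged CAL PDZ domain / Buffer or medium: sodium phosphate/NaCl buffer pH 7.4 with TCEP, IgG, Thesit / Reagent: TMR-labelled reporter peptide T*-PRC34 bound in PDZ groove / Compound dosing: single point, 20 µM / Schedule: 1 h incubation at room temperature before polarization reading / Technique: fluorescence polarization (mP) / Benchmarks: unlabelled peptide, DMSO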
CAL PDZ FP-2: untagged CAL PDZ binding inhibitors, primary screen, biochemical, fluorescence polarization, HTS; Golgi-associated PDZ and coiled-coil motif-containing protein (Homo sapiens), Q9HD26; purified CAL PDZ, TMR-peptide fluorescence polarization, 1 h; inhibition, % at 24.9 µM; actives 0.92% (n = 300,000);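 active = mean inhibition of at least 30% with at least half of replicates also reaching 30%; inconclusive = no clear call, values can overlap the other calls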;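 also: 0% = DMSO neutral control and 100% = excess unlabeled competitor peptide PRC23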
SR-BI DiI-HDL act: activators of SR-BI mediated DiI-HDL uptake, primary screen, ldlA[mSR-BI] CHO cells, DiI fluorescence; 3 h; 100 = double the neutral-control signal; activation, % at 12.5 µM; actives 0.096% (n = 320,000);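 active = mean replicate activation of at least 60% and every replicate at or above 60%; inconclusive = mean or all-replicate condition met, but not both; inactive = mean below 60% and not all replicates reaching 60%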;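 also: 0% = median plate neutral-control signal and 100% = twice that signal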
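Material – SR-BI-overexpressing, LDLR-lacking CHO cells · Medium – BSA-supplemented, HEPES-buffered Ham's F12, pH 7.4 · Doses – single concentration · Times – compound with DiI-HDL co-incubation, 3 h at 37 °C · Measured by – bottom-read fluorescence, 550/595 nm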
dFosB act: activators of delta FosB homodimer, primary screen, biochemical, fluorescence polarization, TAMRA-CDK5 oligo, single point | activation, % at 25 µM | AID 493131, 2011 | actives 0.99% (n = 340,000) | purified delta FosB; percent of positive-control signal above neutral wells | Protein FosB (Mus musculus), P13346;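 active = mean activation above about 17%, with every replicate also reaching it, limit read from the data, passing the limit was not always enough; inconclusive = only one of the two conditions met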
Numbers without * were called inactive.

For CC1=Nc2ccccc2/C1=C\c1sc(Nc2ccc(C)cc2)nc1O the results were SR-BI HDL uptake 75.0*, CAL PDZ FP-1 0.3, CAL PDZ FP-2 -3.0, SR-BI DiI-HDL act -75.0 and dFosB act -14.7.
Screening NC(=O)N/N=C\c1cc(Br)ccc1O returned SR-BI HDL uptake -15.0, CAL PDZ FP-1 -1.2, CAL PDZ FP-2 -1.3, SR-BI DiI-HDL act 15.0 and dFosB act -8.6.
CCOC(=O)c1c(C)[nH]c(C(=O)OCC(=O)Nc2cc(Cl)ccc2OC)c1C was read as SR-BI HDL uptake 13.5, CAL PDZ FP-1 -2.5, SR-BI DiI-HDL act -13.5 and dFosB act -1.3.
For Nc1c(C(=O)Nc2ccccc2)sc2nc3c(c(-c4ccco4)c12)CCCC3 the results were SR-BI HDL uptake 31.5, CAL PDZ FP-1 -1.7, CAL PDZ FP-2 0.1, SR-BI DiI-HDL act -31.5 and dFosB act -7.9.
For CC(C)CNc1nc(S(=O)(=O)c2ccccc2)c(Cl)s1 the results were SR-BI HDL uptake 0.3, CAL PDZ FP-1 -2.1, CAL PDZ FP-2 -3.6, SR-BI DiI-HDL act -0.3 and dFosB act 4.9.
For S=C(Nc1cccnc1)NC1CC2CCC1C2 (centres undefined) the results were SR-BI HDL uptake -8.6, CAL PDZ FP-1 -0.4, CAL PDZ FP-2 37.8*, SR-BI DiI-HDL act 8.6 and dFosB act -2.2.
For Clc1ccc(-c2nsc(N3CCOCC3)n2)c(Cl)c1 the results were SR-BI HDL uptake -2.1, CAL PDZ FP-1 -0.8, CAL PDZ FP-2 62.3*, SR-BI DiI-HDL act 2.1 and dFosB act -0.8.
Screening N=c1sccn1CC(=O)Nc1cccc(Oc2ccccc2)c1 returned SR-BI HDL uptake -23.0, CAL PDZ FP-2 38.1*, SR-BI DiI-HDL act 23.0 and dFosB act -16.0.
O=C1CCN(Cc2ccccc2)N1 was read as CAL PDZ FP-1 -2.0, CAL PDZ FP-2 4.1 and dFosB act -4.3.
COc1ccccc1CNC(=O)COc1ccc(C)cc1 was read as SR-BI HDL uptake inactive, CAL PDZ FP-1 0.4, SR-BI DiI-HDL act 718.1* and dFosB act -2.2.
Screening COc1ccc(-c2nc(CS(=O)(=O)CC(=O)NCCc3ccc(C)cc3)c(C)o2)cc1 returned SR-BI HDL uptake 99.4*, CAL PDZ FP-1 -2.4, CAL PDZ FP-2 0.8 and dFosB act 1.3.
`Cc1nn(-c2ccccc2)c2nc(-c3cccs3)cc(C(=O)NN)c12` gave SR-BI HDL uptake 83.6*, CAL PDZ FP-1 -1.8, CAL PDZ FP-2 -4.8, SR-BI DiI-HDL act -83.6 and dFosB act -54.2.
C=CCN(C(=O)c1csnn1)C(C(=O)NCc1ccccc1)c1c(F)cccc1Cl (centres undefined) was read as SR-BI HDL uptake -18.2, CAL PDZ FP-1 -0.4, CAL PDZ FP-2 41.3*, SR-BI DiI-HDL act 18.2 and dFosB act -10.6.
`O=C(CN1CCOCC1)Nc1ccc(N2CCN(c3ccccc3)CC2)c(F)c1` gave SR-BI HDL uptake 9.7, CAL PDZ FP-1 -1.1, CAL PDZ FP-2 -2.9, SR-BI DiI-HDL act -9.7 and dFosB act -2.8.
COc1ccccc1CC(=O)Nc1ccc(NC(=O)c2cccs2)cc1 was read as SR-BI HDL uptake 28.7, CAL PDZ FP-1 0.3 and dFosB act 16.6*.
`CCc1c(C(=O)Nc2cc(C)cc(C)c2)[nH]c(C)c1C(C)=O` gave SR-BI HDL uptake 76.6*, CAL PDZ FP-1 -3.2, CAL PDZ FP-2 -1.7, SR-BI DiI-HDL act -76.6 and dFosB act -10.3.
Screening COC(=O)c1sc2ncn(CC(=O)NCCc3ccc(OC)c(OC)c3)c(=O)c2c1C returned SR-BI HDL uptake 75.8*, CAL PDZ FP-1 -0.6, CAL PDZ FP-2 2.9, SR-BI DiI-HDL act -75.8 and dFosB act 2.8.
Cc1ccc(OCc2cc(C(=O)N3CCc4sccc4C3)no2)cc1C was read as SR-BI HDL uptake -5.3, CAL PDZ FP-1 -2.1, CAL PDZ FP-2 11.5, SR-BI DiI-HDL act 5.3 and dFosB act -12.9.
Cc1nn(C)c(Cl)c1CN1CCC(CO)(CCOc2ccccc2)CC1 was read as SR-BI HDL uptake -10.7, CAL PDZ FP-1 -0.1, CAL PDZ FP-2 -4.2, SR-BI DiI-HDL act 10.7 and dFosB act 1.0.
COc1ccc(/C=C/C(=O)N2CCN(c3ccccc3)CC2)cc1S(=O)(=O)N1CCOCC1 was read as SR-BI HDL uptake 57.0, CAL PDZ FP-1 -0.4, CAL PDZ FP-2 52.4*, SR-BI DiI-HDL act -57.0 and dFosB act -9.9.
For COc1cccc(-n2c(CCn3nc(C)c([N+](=O)[O-])c3C)n[nH]c2=S)c1 the results were SR-BI HDL uptake 10.2, CAL PDZ FP-1 -0.2, CAL PDZ FP-2 15.7, SR-BI DiI-HDL act -10.2 and dFosB act -1.9.
CC(=O)c1cccc(NC(=O)c2cc(=O)c3ccccc3o2)c1 was read as SR-BI HDL uptake 13.7, CAL PDZ FP-1 -0.6, CAL PDZ FP-2 50.0*, SR-BI DiI-HDL act -13.7 and dFosB act -2.5.
For N#C/C(=C(/O)c1ccc(C(=O)c2ccccc2)cc1)c1nc2ccccc2[nH]1 the results were SR-BI HDL uptake -242.9, CAL PDZ FP-1 0.3, CAL PDZ FP-2 0.4, SR-BI DiI-HDL act 242.9* and dFosB act 1.1.
Screening CCOC(=O)c1c(NC(=O)CN2CCN(C(=O)C3CCCO3)CC2)sc(C)c1C (centres undefined) returned SR-BI HDL uptake 2.4, CAL PDZ FP-1 0.5, CAL PDZ FP-2 -4.1, SR-BI DiI-HDL act -2.4 and dFosB act -6.0.
COc1ccc(CN2CCNC(=O)C2CC(=O)NCCCC2CCCC2)c(C)c1C (centres undefined) was read as SR-BI HDL uptake 12.4, CAL PDZ FP-1 -1.0, CAL PDZ FP-2 -6.6, SR-BI DiI-HDL act -12.4 and dFosB act -6.7.
For Cc1cc(N2CCN(C)CC2)nc2ccc(NC(=S)NCCN3CCc4ccccc4C3)cc12 the results were CAL PDZ FP-1 1.5, CAL PDZ FP-2 -5.2 and dFosB act 34.7*.
CN(c1nc2ccccc2[nH]c1=O)C1CCCCC1 was read as CAL PDZ FP-1 -0.7, CAL PDZ FP-2 6.6 and dFosB act 3.0.
`CC1(C)Oc2ccc3ccc(=O)oc3c2/C(=C/NNC(N)=O)C1=O` gave SR-BI HDL uptake -43.1, CAL PDZ FP-1 -0.2, CAL PDZ FP-2 6.7, SR-BI DiI-HDL act 43.1 and dFosB act 3.6.
